Source: ChEMBL document CHEMBL2069303, “Stellettin A induces endoplasmic reticulum stress in murine B16 melanoma cells” (J Nat Prod, 2012)
≈ marks a conversion by molar mass, not a printed value. Calls of active or inactive are those of the source. The calls are words filed in the database; no cut-off is given here.

Tests used:
B16-F10 [1] = assay: Cytotoxicity against C57BL/6J mouse B16F10 cells after 48 hrs by SRB assay; format: functional, cell-based; details: B16-F10, 48 h
In short: (§1)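 B16F10 and TM3 cells in 96-well plates were exposed to serial dilutions (0.08–5 μg/mL) for 24 or 48 h. Proteins were fixed with 50% TCA, stained with 0.4% SRB in 1% acetic acid, rinsed with 1% acetic acid, and the dye was dissolved in 10 mM Tris base (pH 10.5). Absorbance was read at 570 nm. Triplicates in at least three separate experiments; IC50 from concentration–response.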

[2] = Cytotoxicity against mouse TM3 cells after 48 hrs by SRB assay; format: functional, cell-based; details: TM3, 48 h; in short: as §1
HaCaT [3] = assay: Selectivity ratio of IC50 for human HaCaT cells to IC50 for mouse B16F10 cells; format: functional
HaCaT [4] = assay: Selectivity ratio of IC50 for human HaCaT cells to IC50 for mouse TM3 cells; format: functional
HT-29 [5] = assay: Selectivity ratio of IC50 for human HT-29 cells to IC50 for mouse B16F10 cells; format: functional
HT-29 [6] = assay: Selectivity ratio of IC50 for human HT-29 cells to IC50 for mouse TM3 cells; format: functional
B16-F10 [7] = assay: Selectivity ratio of IC50 for mouse Melan-a cells to IC50 for mouse B16F10 cells; format: functional
[8] = Selectivity ratio of IC50 for mouse Melan-a cells to IC50 for mouse TM3 cells; format: functional
B16-F10 [9] = assay: Decrease in TRP1 level in C57BL/6J mouse B16F10 cells assessed as depigmentation after 48 hrs; format: functional, cell-based
B16-F10 [10] = assay: Induction of endoplasmic reticulum stress in C57BL/6J mouse B16F10 cells assessed as immature TRP1 level at 0.6 ug/mL after 24 hrs by immunoblot analysis; format: functional, cell-based
In short: (§2)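 Treated B16F10 cells were PBS-washed and lysed in 50 mM Tris-Cl, 150 mM NaCl, 0.2% Triton X-100, aprotinin and PMSF, then spun at 4 °C. Protein was equalised by BCA. Lysates were run on 10% SDS-PAGE, transferred to PVDF, blocked with 2% gelatin and probed with specific primary antibodies (TRP-1 blots: 0–0.625 μg/mL for 24 h).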

B16-F10 [11] = assay: Induction of endoplasmic reticulum stress in C57BL/6J mouse B16F10 cells assessed as deglycosylated TRP1 level at 0.6 ug/mL after 24 hrs by immunoblot analysis; format: functional, cell-based; in short: as §2
B16-F10 [12] = assay: Induction of endoplasmic reticulum stress in C57BL/6J mouse B16F10 cells assessed as immature TRP1 level at 0.6 ug/mL incubated for 12 to 24 hrs measured 1 hr post endoglycosidase H-treatment by immunoblot analysis; format: functional, cell-based
In short: (§3)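 Lysates of treated B16F10 cells were prepared in RIPA buffer. Protein (10 μg) was digested with 100 units endoglycosidase H or peptide N-glycosidase F at 37 °C for 1 h, then immunoblotted for TRP-1 to separate EndoH-sensitive and EndoH-resistant glycoforms.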

B16-F10 [13] = assay: Induction of endoplasmic reticulum stress in C57BL/6J mouse B16F10 cells assessed as abnormally glycosylated TRP1 level at 0.6 ug/mL incubated for 12 hrs measured 1 hr post peptide N-glycosidase F-treatment by immunoblot analysis; format: functional, cell-based; in short: as §3
B16-F10 [14] = assay: Induction of endoplasmic reticulum stress in C57BL/6J mouse B16F10 cells assessed as upregulation of GRP78 level at 0.625 ug/mL after 12 hrs by immunoblot analysis; format: functional, cell-based; in short: as §2
B16-F10 [15] = assay: Induction of endoplasmic reticulum stress in C57BL/6J mouse B16F10 cells assessed as upregulation of HSC70 level at 0.625 ug/mL after 12 hrs by immunoblot analysis; format: functional, cell-based; in short: as §2
B16-F10 [16] = assay: Induction of endoplasmic reticulum stress in C57BL/6J mouse B16F10 cells assessed as upregulation of GRP78 level at 0.625 ug/mL after 24 hrs by immunoblot analysis; format: functional, cell-based; in short: as §2
B16-F10 [17] = assay: Induction of endoplasmic reticulum stress in C57BL/6J mouse B16F10 cells assessed as upregulation of HSC70 level at 0.625 ug/mL after 24 hrs by immunoblot analysis; format: functional, cell-based; in short: as §2
B16-F10 [18] = assay: Cytotoxicity against C57BL/6J mouse B16F10 cells after 24 hrs by SRB assay; format: functional, cell-based; details: B16-F10, 24 h; in short: as §1
B16-F10 [19] = assay: Induction of endoplasmic reticulum stress in C57BL/6J mouse B16F10 cells assessed as upregulation of GRP78 level after 24 hrs by immunofluorescence staining method; format: functional, cell-based
In short: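 B16F10 cells (20 000/mL) on gelatinized coverslips were treated with 0, 0.31, 0.625, 1.25 or 2.5 μg/mL for 24 h. Fixed in 4% paraformaldehyde and immunostained for GRP78, with Alexa-594-conjugated secondary IgG. DAPI counterstain; confocal imaging.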

B16-F10 [20] = assay: Induction of autophagy in C57BL/6J mouse B16F10 cells assessed as LC32 accumulation at 0.6 ug/mL by immunoblot analysis; format: functional, cell-based; in short: as §2
B16-F10 [21] = assay: Induction of apoptosis in C57BL/6J mouse B16F10 cells assessed as Bcl2 activation at 0.6 ug/mL up to 48 hrs by immunoblot analysis; format: functional, cell-based
B16-F10 [22] = assay: Induction of autophagy in C57BL/6J mouse B16F10 cells assessed as LC3-TYR colocalization at 0.625 to 2.5 ug/mL after 24 hrs by fluorescence microscopy; format: functional, cell-based
In short: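 B16F10 cells on sterile coverslips were exposed to 0, 0.625, 1.25 or 2.5 μg/mL for 24 h, PBS-washed and paraformaldehyde-fixed. They were co-stained with anti-tyrosinase and anti-LC3, then AlexaFluor-488/594 secondary IgG. DAPI counterstain. Confocal microscopy used to score yellow overlap.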

B16-F10 [23] = assay: Cytotoxicity against C57BL/6J mouse B16F10 cells assessed as cell viability after 24 hrs by SRB assay relative to control; format: functional
In short: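 B16F10 cells (20 000/0.1 mL) were given serial concentrations (0.08–5 μg/mL) for 24 h. SRB read-out: TCA fixation, 0.4% SRB staining, acetic acid rinses, solubilisation in 10 mM Tris (pH 10.5), absorbance at 570 nm. Viability expressed relative to untreated control; triplicates in at least three experiments.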

Compound: C\C(=C/C=C/C(C)=C1/C(=O)C[C@H]2[C@@]3(C)CCC(=O)C(C)(C)[C@@H]3CC[C@]12C)c1ccc(C)c(=O)o1 [STELLETIN A]
- IC50 (B16-F10 [1]): 0.15 µg/mL (≈ 0.324 µM)
- IC50 [2]: 0.8 µg/mL (≈ 1.73 µM)
- Ratio IC50 (HaCaT [3]): 10
- Ratio IC50 (HaCaT [4]): 10
- Ratio IC50 (HT-29 [5]): 10
- Ratio IC50 (HT-29 [6]): 10
- Ratio IC50 (B16-F10 [7]): 10
- Ratio IC50 [8]: 10
- Activity (B16-F10 [9]): Active
- Activity (B16-F10 [10]): Active
- Activity (B16-F10 [11]): Active
- Activity (B16-F10 [12]): Active
- Activity (B16-F10 [13]): Active
- Activity (B16-F10 [14]): Active
- Activity (B16-F10 [15]): Active
- Activity (B16-F10 [16]): inactive
- Activity (B16-F10 [17]): inactive
- IC50 (B16-F10 [18]): 2 µg/mL (≈ 4.32 µM)
- Activity (B16-F10 [19]): Dose-dependent effect
- Activity (B16-F10 [20]): Active
- Activity (B16-F10 [21]): inactive
- Activity (B16-F10 [22]): Active
- Activity (B16-F10 [23]): 70%
